Results published in ChEMBL document CHEMBL1275559, “Complex ciprofloxacin resistome revealed by screening a Pseudomonas aeruginosa mutant library for altered susceptibility” (2008).
Calls of active or inactive are those of the source.

How the values were obtained:
[1] = tested on: Pseudomonas aeruginosa; assay: Upregulation of putative phage tail protein in Pseudomonas aeruginosa PA0619 at MIC; format: functional, organism-based
[2] = tested on: Pseudomonas aeruginosa; assay: Upregulation of putative tail fiber protein in Pseudomonas aeruginosa PA0620 at 0.3 times MIC; format: functional, organism-based
[3] = tested on: Pseudomonas aeruginosa; assay: Upregulation of putative tail fiber protein in Pseudomonas aeruginosa PA0620 at MIC; format: functional, organism-based
[4] = tested on: Pseudomonas aeruginosa; assay: Upregulation of putative phage tail tube protein in Pseudomonas aeruginosa PA0623 at 0.3 times MIC; format: functional, organism-based
[5] = tested on: Pseudomonas aeruginosa; assay: Upregulation of putative tail fiber assembly protein in Pseudomonas aeruginosa PA0621 at 0.3 times MIC; format: functional, organism-based
[6] = tested on: Pseudomonas aeruginosa; assay: Upregulation of putative tail fiber assembly protein in Pseudomonas aeruginosa PA0621 at MIC; format: functional, organism-based
[7] = tested on: Pseudomonas aeruginosa; assay: Upregulation of putative phage tail sheath protein in Pseudomonas aeruginosa PA0622 at 0.3 times MIC after 48 hrs; format: functional, organism-based
[8] = tested on: Pseudomonas aeruginosa; assay: Upregulation of putative phage tail sheath protein in Pseudomonas aeruginosa PA0622 at MIC after 48 hrs; format: functional, organism-based
[9] = tested on: Pseudomonas aeruginosa; assay: Upregulation of putative phage tail tube protein in Pseudomonas aeruginosa PA0623 at MIC; format: functional, organism-based
[10] = tested on: Pseudomonas aeruginosa; assay: Upregulation of conserved hypothetical protein in Pseudomonas aeruginosa PA0624 at 0.3 times MIC; format: functional, organism-based
Method in brief: (§1)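 P. aeruginosa cells were treated with ciprofloxacin at 0.3× MIC or 1× MIC. Gene expression trend was scored relative to untreated cells.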

[11] = tested on: Pseudomonas aeruginosa; assay: Upregulation of putative tail formation protein in Pseudomonas aeruginosa PA0626 at 0.3 times MIC; format: functional, organism-based
[12] = tested on: Pseudomonas aeruginosa; assay: Upregulation of hypothetical protein in Pseudomonas aeruginosa PA0630 at 0.3 times MIC; format: functional, organism-based; method in brief: as §1
[13] = tested on: Pseudomonas aeruginosa; assay: Upregulation of hypothetical protein in Pseudomonas aeruginosa PA0630 at MIC; format: functional, organism-based; method in brief: as §1
[14] = tested on: Pseudomonas aeruginosa; assay: Upregulation of putative major tail protein V in Pseudomonas aeruginosa PA0633 at MIC; format: functional, organism-based; method in brief: as §1
[15] = tested on: Pseudomonas aeruginosa; assay: Upregulation of hypothetical protein in Pseudomonas aeruginosa PA0634 at 0.3 times MIC; format: functional, organism-based; method in brief: as §1
[16] = tested on: Pseudomonas aeruginosa; assay: Upregulation of hypothetical protein in Pseudomonas aeruginosa PA0634 at MIC; format: functional, organism-based; method in brief: as §1
[17] = tested on: Pseudomonas aeruginosa; assay: Upregulation of putative phage tail assembly protein in Pseudomonas aeruginosa PA0640 at 0.3 times MIC; format: functional, organism-based; method in brief: as §1
[18] = tested on: Pseudomonas aeruginosa; assay: Upregulation of putative phage tail assembly protein in Pseudomonas aeruginosa PA0640 at MIC; format: functional, organism-based; method in brief: as §1
[19] = tested on: Pseudomonas aeruginosa; assay: Upregulation of putative phage-related protein, tail component in Pseudomonas aeruginosa PA0641 at 0.3 times MIC; format: functional, organism-based
[20] = tested on: Pseudomonas aeruginosa; assay: Upregulation of putative phage-related protein, tail component in Pseudomonas aeruginosa PA0641 at MIC; format: functional, organism-based
[21] = tested on: Pseudomonas aeruginosa; assay: Upregulation of conserved hypothetical protein in Pseudomonas aeruginosa PA0647 at 0.3 times MIC; format: functional, organism-based; method in brief: as §1
[22] = tested on: Pseudomonas aeruginosa; assay: Upregulation of conserved hypothetical protein in Pseudomonas aeruginosa PA0647 at MIC; format: functional, organism-based; method in brief: as §1
[23] = tested on: Pseudomonas aeruginosa; assay: Upregulation of hypothetical protein in Pseudomonas aeruginosa PA0736-PA0737 at 0.3 times MIC; format: functional, organism-based; method in brief: as §1
[24] = tested on: Pseudomonas aeruginosa; assay: Upregulation of hypothetical protein in Pseudomonas aeruginosa PA0736-PA0737 at MIC; format: functional, organism-based; method in brief: as §1
[25] = tested on: Pseudomonas aeruginosa; assay: Upregulation of conserved hypothetical protein in Pseudomonas aeruginosa PA1433 at MIC after 48 hrs; format: functional, organism-based
[26] = tested on: Pseudomonas aeruginosa; assay: Upregulation of putative permease of ABC transporter in Pseudomonas aeruginosa PA2060 at 0.3 times MIC after 48 hrs; format: functional, organism-based
[27] = tested on: Pseudomonas aeruginosa; assay: Downregulation of hypothetical protein in Pseudomonas aeruginosa PA3276 at 0.3 times MIC after 48 hrs; format: functional, organism-based
[28] = tested on: Pseudomonas aeruginosa; assay: Upregulation of conserved hypothetical protein in Pseudomonas aeruginosa PA3784 at MIC after 48 hrs; format: functional, organism-based
[29] = tested on: Pseudomonas aeruginosa; assay: Upregulation of possible nuclease or phosphatase in Pseudomonas aeruginosa PA3958 at 0.3 times MIC after 48 hrs; format: functional, organism-based
[30] = tested on: Pseudomonas aeruginosa; assay: Upregulation of possible nuclease or phosphatase in Pseudomonas aeruginosa PA3958 at MIC after 48 hrs; format: functional, organism-based
[31] = tested on: Pseudomonas aeruginosa; assay: Upregulation of hypothetical protein in Pseudomonas aeruginosa PA0338 at MIC; format: functional, organism-based; method in brief: as §1
[32] = tested on: Pseudomonas aeruginosa; assay: Upregulation of putative tail length determination protein in Pseudomonas aeruginosa PA0636 at 0.3 times MIC; format: functional, organism-based
[33] = tested on: Pseudomonas aeruginosa; assay: Upregulation of putative tail length determination protein in Pseudomonas aeruginosa PA0636 at MIC; format: functional, organism-based
[34] = tested on: Pseudomonas aeruginosa; assay: Upregulation of putative minor tail protein L in Pseudomonas aeruginosa PA0638 at MIC; format: functional, organism-based; method in brief: as §1
[35] = tested on: Pseudomonas aeruginosa; assay: Upregulation of putative major tail protein V in Pseudomonas aeruginosa PA0633 at 0.3 times MIC; format: functional, organism-based; method in brief: as §1
[36] = tested on: Pseudomonas aeruginosa; assay: Upregulation of putative tail formation protein in Pseudomonas aeruginosa PA0626 at MIC; format: functional, organism-based
[37] = tested on: Pseudomonas aeruginosa; assay: Upregulation of conserved hypothetical protein in Pseudomonas aeruginosa PA0624 at MIC; format: functional, organism-based; method in brief: as §1
[38] = tested on: Pseudomonas aeruginosa; assay: Upregulation of conserved hypothetical protein in Pseudomonas aeruginosa PA0613 at MIC after 48 hrs; format: functional, organism-based
[39] = tested on: Pseudomonas aeruginosa; assay: Upregulation of ygdP gene in Pseudomonas aeruginosa PA0336 at 0.3 times MIC relative to untreated control; format: functional, organism-based
[40] = tested on: Pseudomonas aeruginosa; assay: Upregulation of ygdP gene in Pseudomonas aeruginosa PA0336 at 1 times MIC relative to untreated control; format: functional, organism-based
[41] = tested on: Pseudomonas aeruginosa; assay: Upregulation of mexB gene in Pseudomonas aeruginosa PA0426 at 0.3 times MIC relative to untreated control; format: functional, organism-based; method in brief: as §1
[42] = tested on: Pseudomonas aeruginosa; assay: Upregulation of oprM gene in Pseudomonas aeruginosa PA0427 at 1 times MIC relative to untreated control; format: functional, organism-based; method in brief: as §1
[43] = tested on: Pseudomonas aeruginosa; assay: Downregulation of oprF gene in Pseudomonas aeruginosa PA1777 at 1 times MIC relative to untreated control; format: functional, organism-based; method in brief: as §1
[44] = tested on: Pseudomonas aeruginosa; assay: Downregulation of tig gene in Pseudomonas aeruginosa PA1800 at 1 times MIC relative to untreated control; format: functional, organism-based; method in brief: as §1
[45] = tested on: Pseudomonas aeruginosa; assay: Downregulation of betT1 gene in Pseudomonas aeruginosa PA5375 at 0.3 times MIC relative to untreated control; format: functional, organism-based; method in brief: as §1
[46] = tested on: Pseudomonas aeruginosa; assay: Upregulation of nuoN gene in Pseudomonas aeruginosa PA2649 at 0.3 times MIC; format: functional, organism-based; method in brief: as §1
[47] = tested on: Pseudomonas aeruginosa; assay: Upregulation of hitB gene in Pseudomonas aeruginosa PA4688 at 0.3 times MIC; format: functional, organism-based; method in brief: as §1
[48] = tested on: Pseudomonas aeruginosa; assay: Upregulation of hitB gene in Pseudomonas aeruginosa PA4688 at MIC; format: functional, organism-based; method in brief: as §1
[49] = tested on: Pseudomonas aeruginosa; assay: Upregulation of mutL gene in Pseudomonas aeruginosa PA4946 at MIC; format: functional, organism-based; method in brief: as §1
[50] = tested on: Pseudomonas aeruginosa; assay: Downregulation of nuoG gene in Pseudomonas aeruginosa PA2642 at MIC; format: functional, organism-based; method in brief: as §1
[51] = tested on: Pseudomonas aeruginosa; assay: Downregulation of adhA gene in Pseudomonas aeruginosa PA5427 at MIC; format: functional, organism-based; method in brief: as §1
[52] = tested on: Pseudomonas aeruginosa; assay: Upregulation of atpB gene in Pseudomonas aeruginosa PA5560 at MIC; format: functional, organism-based; method in brief: as §1
[53] = tested on: Pseudomonas aeruginosa; assay: Upregulation of gidA gene in Pseudomonas aeruginosa PA5565 at MIC; format: functional, organism-based; method in brief: as §1
[54] = tested on: Pseudomonas aeruginosa; assay: Upregulation of hypothetical protein in Pseudomonas aeruginosa PA0338 at 0.3 times MIC; format: functional, organism-based; method in brief: as §1
[55] = tested on: Pseudomonas aeruginosa; assay: Upregulation of putative sensor/response regulator hybrid in Pseudomonas aeruginosa PA1611 at 0.3 times MIC; format: functional, organism-based
[56] = tested on: Pseudomonas aeruginosa; assay: Upregulation of hypothetical protein in Pseudomonas aeruginosa PA4459 at MIC; format: functional, organism-based; method in brief: as §1
[57] = tested on: Pseudomonas aeruginosa; assay: Upregulation of hypothetical protein in Pseudomonas aeruginosa PA4685 at 0.3 times MIC; format: functional, organism-based; method in brief: as §1
[58] = tested on: Pseudomonas aeruginosa; assay: Upregulation of conserved hypothetical protein in Pseudomonas aeruginosa PA0613 at 0.3 times MIC after 48 hrs; format: functional, organism-based
[59] = tested on: Pseudomonas aeruginosa; assay: Upregulation of conserved hypothetical protein in Pseudomonas aeruginosa PA0615 at 0.3 times MIC; format: functional, organism-based; method in brief: as §1
[60] = tested on: Pseudomonas aeruginosa; assay: Upregulation of hypothetical protein in Pseudomonas aeruginosa PA0616 at 0.3 times MIC; format: functional, organism-based; method in brief: as §1
[61] = tested on: Pseudomonas aeruginosa; assay: Upregulation of conserved hypothetical protein in Pseudomonas aeruginosa PA0615 at MIC; format: functional, organism-based; method in brief: as §1
[62] = tested on: Pseudomonas aeruginosa; assay: Upregulation of hypothetical protein in Pseudomonas aeruginosa PA0616 at MIC; format: functional, organism-based; method in brief: as §1
[63] = tested on: Pseudomonas aeruginosa; assay: Upregulation of putative base plate assembly protein W in Pseudomonas aeruginosa PA0617 at 0.3 times MIC; format: functional, organism-based; method in brief: as §1
[64] = tested on: Pseudomonas aeruginosa; assay: Upregulation of putative base plate assembly protein W in Pseudomonas aeruginosa PA0617 at MIC; format: functional, organism-based; method in brief: as §1
[65] = tested on: Pseudomonas aeruginosa; assay: Upregulation of putative phage base plate assembly protein in Pseudomonas aeruginosa PA0618 at 0.3 times MIC; format: functional, organism-based; method in brief: as §1
[66] = tested on: Pseudomonas aeruginosa; assay: Upregulation of putative phage base plate assembly protein in Pseudomonas aeruginosa PA0618 at MIC; format: functional, organism-based; method in brief: as §1
[67] = tested on: Pseudomonas aeruginosa; assay: Upregulation of putative phage tail protein in Pseudomonas aeruginosa PA0619 at 0.3 times MIC; format: functional, organism-based; method in brief: as §1
[68] = tested on: Pseudomonas aeruginosa; assay: Downregulation of betT1 gene in Pseudomonas aeruginosa PA5375 at 0.3 times MIC relative to untreated control

Measured: Activity

O=C(O)c1cn(C2CC2)c2cc(N3CCNCC3)c(F)cc2c1=O
active: [1] | [2] | [3] | [4] | [5] | [6] | [7] | [8] | [9] | [10] | [11] | [12] | [13] | [14] | [15] | [16] | [17] | [18] | [19] | [20] | [21] | [22] | [23] | [24] | [25] | [26] | [27] | [28] | [29] | [30] | [31] | [32] | [33] | [34] | [35] | [36] | [37] | [38] | [39] | [40] | [41] | [42] | [43] | [44] | [45] | [46] | [47] | [48] | [49] | [50] | [51] | [52] | [53] | [54] | [55] | [56] | [57] | [58] | [59] | [60] | [61] | [62] | [63] | [64] | [65] | [66] | [67] | [68]
